This is an account of results in ChEMBL document CHEMBL4411280, “Synthesis, structure activity relationship and in vitro anti-influenza virus activity of novel polyphenol-pentacyclic triterpene conjugates” (Eur J Med Chem, 2019).

Calls of active or inactive are those of the source. No cut-off for these calls is given here.

In series [1] the target is Hemagglutinin (Influenza A virus) (UniProt B4URE7). Kind of series: Inhibition of Influenza A virus A/WSN/33/H1N1 HA-mediated hemagglutination of chicken RBC measured after 30 mins. The method, boiled down:
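Compound serially diluted 3-fold in saline and mixed with an equal volume of A/WSN/33 virus (2 HA units). Freshly prepared chicken RBCs (1% v/v in saline) added. Incubated 30 min at room temperature, then agglutination scored visually. PBS as negative control, anti-HA antibody tested in parallel.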

Series [2] deals with Influenza A virus. The series can be described thus: Antiviral activity against Influenza A virus A/WSN/33/H1N1 infected in MDCK cells assessed as reduction in virus-induced cytopathic effect after 40 hrs by CellTiter-Glo assay. It is filed as functional, organism-based. Conditions: A/WSN/33/H1N1, MDCK. The method, boiled down: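 MDCK cells seeded overnight, infected with influenza A/WSN/33 (H1N1) at MOI 0.1. Kept in DMEM with 1% FBS, test compound, TPCK-treated trypsin and 1% final DMSO for 40 h. Cell viability read by CellTiter-Glo luminescence. IC50 taken from dose-response.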
In general terms: Cytopathic effects are the visible damage that an infection or toxin causes in cultured cells.

Series [3] has as its system Influenza A virus. Kind of series: Antiviral activity against Influenza A virus A/WSN/33/H1N1 infected in MDCK cells assessed as reduction in virus-induced cytopathic effect at 50 uM after 40 hrs by CellTiter-Glo assay. It is filed as functional, organism-based. The method, boiled down: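 Single-concentration screen at 50 μM final. MDCK cells infected with A/WSN/33 (H1N1) at MOI 0.1 in DMEM/1% FBS with TPCK-trypsin for 40 h, viability by CellTiter-Glo. 0.5% DMSO final as negative control, oseltamivir as positive control. Triplicate experiments, standard deviations shown.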

Series [4] addresses Hemagglutinin (Influenza A virus (A/Puerto Rico/8/1934(H1N1)), UniProt P03452). Kind of series: Binding affinity to recombinant Influenza A virus (A/California/04/2009 (H1N1)) hemagglutinin by SPR assay. An outline of the steps: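 HA immobilised on the sensor chip to about 16,000 RU. Compounds injected as analytes at various concentrations in PBS-P running buffer (10 mM phosphate, 2.7 mM KCl, 137 mM NaCl, 0.05% P20, […]), with 60 s contact and 60 s dissociation. KD determined.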
In general terms: SPR reads the build-up and loss of mass on a sensor chip optically.

The nature of series [5]: Cytotoxicity against MDCK cells after 40 hrs by CellTiter-Glo assay. Particulars: dog. It is filed as cell-based, Canis lupus familiaris. The method, boiled down: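 MDCK cells grown overnight in medium with 1% FBS, then exposed to increasing compound concentrations for 40 h. Viability measured by CellTiter-Glo luminescence, and CC50 derived from it.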
In general terms: Cellular ATP, detected with luciferase, serves as a proxy for viable cell number.

Series [6] concerns MDCK. The series can be described thus: Cytotoxicity against MDCK cells at 50 uM after 40 hrs by CellTiter-Glo assay. In kind it is cell-based, Canis lupus familiaris. Particulars: dog. An outline of the steps: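 Single-concentration toxicity screen at 50 μM final on MDCK cells for 40 h, read by CellTiter-Glo. 0.5% DMSO final as negative control. Triplicate experiments, standard deviations shown.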

Sequence of Hemagglutinin (Influenza A virus (A/Puerto Rico/8/1934(H1N1)), UniProt P03452) (P03452 whole entry): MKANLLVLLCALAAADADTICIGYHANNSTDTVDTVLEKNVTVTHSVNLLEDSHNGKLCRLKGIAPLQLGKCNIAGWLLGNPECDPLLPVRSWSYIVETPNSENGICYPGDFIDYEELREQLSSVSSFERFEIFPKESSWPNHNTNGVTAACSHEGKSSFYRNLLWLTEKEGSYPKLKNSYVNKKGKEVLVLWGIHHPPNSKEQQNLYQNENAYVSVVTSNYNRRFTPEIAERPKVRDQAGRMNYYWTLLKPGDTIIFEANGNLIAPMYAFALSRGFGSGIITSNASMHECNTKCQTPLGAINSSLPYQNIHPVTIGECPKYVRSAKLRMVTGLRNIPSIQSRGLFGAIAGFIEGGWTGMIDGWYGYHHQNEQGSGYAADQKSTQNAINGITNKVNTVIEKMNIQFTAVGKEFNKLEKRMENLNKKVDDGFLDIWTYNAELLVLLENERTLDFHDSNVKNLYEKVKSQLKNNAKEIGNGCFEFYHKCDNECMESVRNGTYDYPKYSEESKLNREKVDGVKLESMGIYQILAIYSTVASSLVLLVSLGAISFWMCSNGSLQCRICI
Sequence of Hemagglutinin (Influenza A virus) (B4URE7 as listed by the source): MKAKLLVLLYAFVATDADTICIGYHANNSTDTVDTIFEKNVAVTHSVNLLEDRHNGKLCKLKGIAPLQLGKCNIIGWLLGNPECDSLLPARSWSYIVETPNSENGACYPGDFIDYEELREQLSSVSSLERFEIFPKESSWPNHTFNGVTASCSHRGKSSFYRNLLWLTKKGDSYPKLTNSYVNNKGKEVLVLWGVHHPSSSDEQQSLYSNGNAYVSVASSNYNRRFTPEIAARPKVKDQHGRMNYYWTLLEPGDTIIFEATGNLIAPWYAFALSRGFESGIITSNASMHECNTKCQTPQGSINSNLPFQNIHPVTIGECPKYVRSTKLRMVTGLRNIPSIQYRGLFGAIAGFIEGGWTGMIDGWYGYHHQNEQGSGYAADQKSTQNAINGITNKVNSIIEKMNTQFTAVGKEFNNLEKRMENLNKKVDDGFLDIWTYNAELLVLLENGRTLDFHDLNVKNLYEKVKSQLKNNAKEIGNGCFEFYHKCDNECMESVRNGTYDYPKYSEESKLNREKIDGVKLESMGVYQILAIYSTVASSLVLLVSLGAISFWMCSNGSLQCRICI

With `C[C@H]1[C@H](C)CC[C@]2(C(=O)NCCNC(=O)c3ccccc3O)CC[C@]3(C)C(=CC[C@@H]4[C@@]5(C)CC[C@H](O)C(C)(C)[C@@H]5CC[C@]43C)[C@H]12`, in series [1], the inhibition result is “Dose-dependent effect”. For the same compound, the half-inhibitory concentration (IC50) in series [2] stood at 5.8 µM. Also, the outcome in series [3] was Active. In addition, the Kd in series [4] turned out to be 15.6 µM. Besides, the CC50 at 40 h in series [5] is greater than 100 µM. In series [6], the Activity result is reported as “Non-Toxic”.
Regarding `C[C@H]1[C@H](C)CC[C@]2(C(=O)NCCNC(=O)/C=C/c3ccccc3)CC[C@]3(C)C(=CC[C@@H]4[C@@]5(C)CC[C@H](O)C(C)(C)[C@@H]5CC[C@]43C)[C@H]12`, the IC50 in series [2] came to 18.3 µM. In addition, the outcome in series [3] was Active. The cytotoxic concentration (CC50) at 40 h in series [5] is greater than 100 µM. For the same compound, the Activity entry in series [6] is listed as “Non-Toxic”.
As for `CC1(C)CC[C@]2(C(=O)NCCNC(=O)c3ccccc3O)CC[C@]3(C)C(=CC[C@@H]4[C@@]5(C)CC[C@H](O)C(C)(C)[C@@H]5CC[C@]43C)[C@@H]2C1`, in series [2], the IC50 was found to be 7.65 µM. For the same compound, the outcome in series [3] was Active. The Kd in series [4] worked out at 36 µM. Moreover, the 50% cytotoxic concentration (CC50) at 40 h in series [5] was greater than 100 µM. Besides, the Activity result in series [6] is reported as “Non-Toxic”.
Regarding `C[C@H]1[C@H](C)CC[C@]2(C(=O)NCCNC(=O)c3cc(OCc4ccccc4)c(OCc4ccccc4)c(OCc4ccccc4)c3)CC[C@]3(C)C(=CC[C@@H]4[C@@]5(C)CC[C@H](O)C(C)(C)[C@@H]5CC[C@]43C)[C@H]12`, the IC50 in series [2] was found to be 32.9 µM. The outcome in series [3] was Active. The CC50 at 40 h in series [5] was greater than 100 µM. The Activity entry in series [6] is recorded as “Non-Toxic”.
In the same order, the values of `C=C(C)[C@@H]1CC[C@]2(C(=O)NCCNC(=O)c3ccccc3O)CC[C@]3(C)[C@H](CC[C@@H]4[C@@]5(C)CC[C@H](O)C(C)(C)[C@@H]5CC[C@]43C)[C@@H]12` are 9.55 µM, “Active”, greater than 100 µM and “Non-Toxic”.
In the same order, the values of `CC1(C)CC[C@]2(C(=O)NCCNC(=O)c3ccccc3O)[C@H](O)C[C@]3(C)C(=CC[C@@H]4[C@@]5(C)CC[C@H](O)C(C)(C)[C@@H]5CC[C@]43C)[C@@H]2C1` are 5.84 µM, “Active”, greater than 100 µM and “Non-Toxic”.
`C[C@H]1[C@H](C)CC[C@]2(C(=O)O)CC[C@]3(C)C(=CC[C@@H]4[C@@]5(C)CC[C@H](O)C(C)(C)[C@@H]5CC[C@]43C)[C@H]12` [URSOLIC ACID]: the Kd in series [4] stood at 46.5 µM.

By IC50 is commonly meant the midpoint of a concentration-inhibition curve. In general, Kd refers to the constant that tells how readily two partners part at equilibrium. The CC50 is the concentration at which the toxic effect on the cells reaches its halfway point.
